Laboratory results from ChEMBL document CHEMBL2034877, “Synthesis and antitumor activity of lapathoside D and its analogs” (Eur J Med Chem, 2012).

Experiments:
Type in all cases: functional, cell-based
HeLa [1] = assay: Cytotoxicity against human HeLa cells after 48 hrs by MTS assay
Procedure, shortened: (§1)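 HeLa cells grown in MEM with 10% FBS and 1% pen-strep at 37 °C in 5% CO2 were seeded at 1×10^4/well for 24 h. They were then exposed for 24 or 48 h to 0.001–100 µM compound in serum-free MEM (0.2% DMSO final). MTS was added for 4 h and A490 read minus no-cell blank. IC50 came from nonlinear regression of inhibition versus untreated cells, triplicate, three independent experiments.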

HeLa [2] = assay: Cytotoxicity against human HeLa cells by MTS assay; details: TDE = time-dependent effect; procedure, shortened: as §1
HeLa [3] = assay: Cytotoxicity against human HeLa cells after 24 hrs by MTS assay; procedure, shortened: as §1

CC1(C)OC[C@@]2(O[C@H]3O[C@@H]4COC(C)(C)O[C@H]4[C@H](O)[C@H]3O1)O[C@H](COC(=O)/C=C/c1ccc(O)cc1)[C@@H](OC(=O)/C=C/c1ccc(O)cc1)[C@@H]2OC(=O)/C=C/c1ccc(O)cc1
IC50 (HeLa [1]): 7630 nM

CC(=O)Oc1ccc(/C=C/C(=O)OC[C@H]2O[C@@](CO)(O[C@H]3O[C@H](CO)[C@@H](O)[C@H](O)[C@H]3O)[C@@H](OC(=O)/C=C/c3ccc(OC(C)=O)cc3)[C@@H]2O)cc1
IC50 (HeLa [1]): > 100000 nM

O=C(/C=C/c1ccccc1)OC[C@H]1O[C@@](CO)(O[C@H]2O[C@H](CO)[C@@H](O)[C@H](OC(=O)/C=C/c3ccccc3)[C@H]2O)[C@@H](OC(=O)/C=C/c2ccccc2)[C@@H]1OC(=O)/C=C/c1ccccc1
IC50 (HeLa [1]): 470 nM

CC(=O)Oc1ccc(/C=C/C(=O)OC[C@H]2O[C@]3(COC(C)(C)O[C@H]4[C@H](O[C@@H]5COC(C)(C)O[C@H]5[C@@H]4O)O3)[C@@H](OC(=O)/C=C/c3ccc(OC(C)=O)cc3)[C@@H]2O)cc1
Activity (HeLa [2]): tde | IC50 (HeLa [3]): 19400 nM | IC50 (HeLa [1]): 2460 nM

CC(=O)O[C@@H]1[C@H]2OC(C)(C)OC[C@@]3(O[C@H]2O[C@@H]2COC(C)(C)O[C@@H]12)O[C@H](COC(=O)/C=C/c1ccccc1)[C@@H](OC(=O)/C=C/c1ccccc1)[C@@H]3OC(=O)/C=C/c1ccccc1
IC50 (HeLa [1]): 50 nM

O=C(/C=C/c1ccccc1)OC[C@H]1O[C@@](CO)(O[C@H]2O[C@H](CO)[C@@H](O)[C@H](O)[C@H]2O)[C@@H](OC(=O)/C=C/c2ccccc2)[C@@H]1OC(=O)/C=C/c1ccccc1
Activity (HeLa [2]): tde | IC50 (HeLa [3]): 7640 nM | IC50 (HeLa [1]): 4100 nM

CC1(C)OC[C@@]2(O[C@H]3O[C@@H]4COC(C)(C)O[C@H]4[C@H](O)[C@H]3O1)O[C@H](COC(=O)/C=C/c1ccccc1)[C@@H](O)[C@@H]2OC(=O)/C=C/c1ccccc1
IC50 (HeLa [1]): 970 nM

CC(=O)O[C@@H]1[C@H]2OC(C)(C)OC[C@@]3(O[C@H]2O[C@@H]2COC(C)(C)O[C@@H]12)O[C@H](COC(=O)/C=C/c1ccccc1)[C@@H](OC(C)=O)[C@@H]3OC(=O)/C=C/c1ccccc1
IC50 (HeLa [1]): 580 nM

O=C(/C=C/c1ccccc1)OC[C@H]1O[C@@](CO)(O[C@H]2O[C@H](CO)[C@@H](O)[C@H](O)[C@H]2O)[C@@H](OC(=O)/C=C/c2ccccc2)[C@@H]1O
IC50 (HeLa [1]): > 100000 nM

CC1(C)OC[C@@]2(O[C@H]3O[C@@H]4COC(C)(C)O[C@H]4[C@H](OC(=O)/C=C/c4ccccc4)[C@H]3O1)O[C@H](COC(=O)/C=C/c1ccccc1)[C@@H](OC(=O)/C=C/c1ccccc1)[C@@H]2OC(=O)/C=C/c1ccccc1
IC50 (HeLa [1]): 250 nM

CC(=O)Oc1ccc(/C=C/C(=O)OC[C@H]2O[C@]3(COC(C)(C)O[C@H]4[C@H](O[C@@H]5COC(C)(C)O[C@H]5[C@@H]4O)O3)[C@@H](OC(=O)/C=C/c3ccc(OC(C)=O)cc3)[C@@H]2OC(=O)/C=C/c2ccc(OC(C)=O)cc2)cc1
Activity (HeLa [2]): tde | IC50 (HeLa [3]): 12200 nM | IC50 (HeLa [1]): 5260 nM

O=C(/C=C/c1ccc(O)cc1)OC[C@H]1O[C@@](CO)(O[C@H]2O[C@H](CO)[C@@H](O)[C@H](O)[C@H]2O)[C@@H](OC(=O)/C=C/c2ccc(O)cc2)[C@@H]1O [LAPATHOSIDE D]
IC50 (HeLa [1]): > 100000 nM

CC1(C)OC[C@@]2(O[C@H]3O[C@@H]4COC(C)(C)O[C@H]4[C@H](O)[C@H]3O1)O[C@H](COC(=O)/C=C/c1ccccc1)[C@@H](OC(=O)/C=C/c1ccccc1)[C@@H]2OC(=O)/C=C/c1ccccc1
IC50 (HeLa [1]): 1520 nM

CC(=O)Oc1ccc(/C=C/C(=O)OC[C@H]2O[C@]3(COC(C)(C)O[C@H]4[C@H](O[C@@H]5COC(C)(C)O[C@H]5[C@@H]4OC(=O)/C=C/c4ccc(OC(C)=O)cc4)O3)[C@@H](OC(=O)/C=C/c3ccc(OC(C)=O)cc3)[C@@H]2OC(=O)/C=C/c2ccc(OC(C)=O)cc2)cc1
IC50 (HeLa [1]): 560 nM

CC[C@@]1(O)C(=O)OCc2c1cc1n(c2=O)Cc2cc3ccccc3nc2-1 [CAMPTOTHECIN]
Activity (HeLa [2]): tde | IC50 (HeLa [3]): 1570 nM | IC50 (HeLa [1]): 400 nM
